According to the RNAGym collection of RNA variant scans (doi:10.1126/science.aae0568):
Variants at the floor of the assay were thinned out.

B1: tRNA (parent)
chain: GUUCCGUUGGCGUAAUGGUAACGCGUCUCCCUCCUAAGGAGAAGACUGCGGGUUCGAGUCCCGUACGGAACG

Variants of: B1
Experiment: yeast fitness relative to wild type (ratio to wild type); higher = fitter; tRNA-Arg(CCU), competitive growth, 37 C, YPD
Method in brief: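 Start and end populations of a pooled competition were compared by 100-nucleotide paired-end sequencing of gene amplicons. The Saccharomyces cerevisiae strains carried tRNA-Arg(CCU) gene variants at the native genomic locus, synthesised with a 3% per-site mutation rate at 69 sites, and competed in YPD at 37°C for 24 hours in six parallel replicates. Darwinian fitness relative to wild type was based on the change in genotype frequencies. Genotypes required ≥ 100 starting reads, and estimates < 0.5 were set to 0.5.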

Compared with C5G G17C A43U, C5G G23C C31U A37C is lower in yeast fitness: 0.516 for the first, no more than 0.5 for the second.

Compared with C5G G48C, C5G G18A is lower in yeast fitness: 0.758 for the first, 0.713 for the second.

First: C5G G18C
Second: C5G U26C A45C G63A
The yeast fitness of the first is higher: 0.733 for the first, no more than 0.5 for the second.

Compared with C5G G17C A70U, C5G U8G A14G A43C G48A is higher in yeast fitness: no more than 0.5 for the first, 0.544 for the second.

Compared with C5G G25C G56A, C5G U8C A21C C33U U59G is lower in yeast fitness: 0.62 for the first, no more than 0.5 for the second.

C5G G41C U54A and C5G G23C C33U A43C U64A cannot be ordered by yeast fitness: no more than 0.5 for the first, no more than 0.5 for the second.

First: C5G U19A C30G G39C U53C C55A
Second: C5G G17A A40C
The yeast fitness of the first is lower: no more than 0.5 for the first, 0.651 for the second.

Compared with C5G U7C U8A, C5G G25A U47C is higher in yeast fitness: 0.56 for the first, 0.781 for the second.

C5G G41A A42C G50C A70G and C5G U8A C62A A69U cannot be ordered by yeast fitness: no more than 0.5 for the first, no more than 0.5 for the second.

C5G U16A C34G G39C C55A A57C and C5G U47C U59A cannot be ordered by yeast fitness: no more than 0.5 for the first, no more than 0.5 for the second.

Going from C5G G48C G56A to C5G U19G A36U G56C A65C, the yeast fitness falls from 0.544 to no more than 0.5.

Compared with C5G U16A A21C A57C, C5G G12C G18A C24U C29U A36G A45C A69C is lower in yeast fitness: 0.624 for the first, no more than 0.5 for the second.

C5G G18C C60G and C5G U13A U19A C30U A70U cannot be ordered by yeast fitness: no more than 0.5 for the first, no more than 0.5 for the second.

C5G U8A A14G and C5G G12U A45U A57U cannot be ordered by yeast fitness: no more than 0.5 for the first, no more than 0.5 for the second.

C5G G44C C49G A69U and C5G U13A C31G G50A G67A cannot be ordered by yeast fitness: no more than 0.5 for the first, no more than 0.5 for the second.

C5G G18C G56C and C5G G18C C31A G38U cannot be ordered by yeast fitness: no more than 0.5 for the first, no more than 0.5 for the second.

C5G U13C A37U G51C A57C and C5G G51C U54A cannot be ordered by yeast fitness: no more than 0.5 for the first, no more than 0.5 for the second.

First: C5G U7C C24G A43C
Second: C5G U19C
The yeast fitness of the first is lower: 0.629 for the first, 0.997 for the second.

First: C5G U19A
Second: C5G G25A U28G G38C C62G C66U
The yeast fitness of the first is higher: 0.818 for the first, no more than 0.5 for the second.

Compared with C5G U7G U13A C30A A43C U53C, C5G U32A C34U is lower in yeast fitness: 0.876 for the first, no more than 0.5 for the second.

Compared with C5G U13C A43G G50C, C5G G23C G48A G67A is higher in yeast fitness: 0.566 for the first, 0.567 for the second.

First: C5G G68A
Second: C5G G68C
The yeast fitness of the first is lower: 0.716 for the first, 0.826 for the second.

C5G U7A A20C C31G C34U C62A and C5G U13C A20C U32G C46U G58C cannot be ordered by yeast fitness: no more than 0.5 for the first, no more than 0.5 for the second.

Going from C5G U26A A36C to C5G U32A A57G, the yeast fitness rises from no more than 0.5 to 0.549.

First: C5G G17A G18A A57C
Second: C5G U35G A37G
The yeast fitness of the first is higher: 0.554 for the first, 0.536 for the second.

Going from C5G G12C G18A C24U C29U A36G to C5G U26A A40U G63C, the yeast fitness falls from 0.608 to no more than 0.5.

First: C5G U13C A21C
Second: C5G G51U G67C
The yeast fitness of the first is higher: 0.585 for the first, no more than 0.5 for the second.

Going from C5G G18A A42C A45C to C5G G12A G25A, the yeast fitness rises from no more than 0.5 to 0.783.

C5G U16C G67A and C5G U13G G18C A21C C60G A65U C66U cannot be ordered by yeast fitness: no more than 0.5 for the first, no more than 0.5 for the second.

Compared with C5G U13C A43C, C5G U16A A43G is higher in yeast fitness: no more than 0.5 for the first, 0.573 for the second.

First: C5G G48C G67C
Second: C5G U7A A20C C60U A69U
The yeast fitness of the first is higher: 0.573 for the first, 0.546 for the second.

Compared with C5G U8C C27G C33G U35A C49U, C5G G23A G25C C49U is higher in yeast fitness: no more than 0.5 for the first, 0.544 for the second.

C5G U13G C29U A40G C60U A65G C66U and C5G G17C G38C G52A cannot be ordered by yeast fitness: no more than 0.5 for the first, no more than 0.5 for the second.

Compared with C5G G56C A65C, C5G G56C A65U is lower in yeast fitness: 0.549 for the first, no more than 0.5 for the second.

C5G U35A G51A and C5G G50C G51C G56A cannot be ordered by yeast fitness: no more than 0.5 for the first, no more than 0.5 for the second.

First: C5G U16A U19G A20C C27U C29U C30U A70U
Second: C5G G12A C46U G52C
The yeast fitness of the first is lower: no more than 0.5 for the first, 0.61 for the second.

Going from C5G G25C A37G to C5G U13C A21G C49A, the yeast fitness falls from 0.504 to no more than 0.5.

Compared with C5G U19C U26A C55U, C5G U8C G56A is higher in yeast fitness: no more than 0.5 for the first, 0.723 for the second.

C5G U26C G44A C62A and C5G U8C G12A U28A A65G cannot be ordered by yeast fitness: no more than 0.5 for the first, no more than 0.5 for the second.

First: C5G U8C
Second: C5G U8G
The yeast fitness of the first is higher: 0.843 for the first, 0.527 for the second.

C5G U26C C30U C49U A69U and C5G U47A G52A G68C cannot be ordered by yeast fitness: no more than 0.5 for the first, no more than 0.5 for the second.

Going from C5G G44C U64C to C5G U7G G38A A40C G56A C60U C61G, the yeast fitness falls from 0.586 to no more than 0.5.

C5G G25A A42C G68U and C5G U13A G23A G38A G48A C60A cannot be ordered by yeast fitness: no more than 0.5 for the first, no more than 0.5 for the second.

Compared with C5G U8C C30U U54A, C5G G44C is higher in yeast fitness: no more than 0.5 for the first, 0.688 for the second.

C5G U13C C34A A57U and C5G U13C C29U C62U cannot be ordered by yeast fitness: no more than 0.5 for the first, no more than 0.5 for the second.

Going from C5G U13C C24U C49U to C5G U26C A37G C60A, the yeast fitness falls from 0.526 to no more than 0.5.

C5G G10C U13G C31G U59A and C5G U26G A36C C66A cannot be ordered by yeast fitness: no more than 0.5 for the first, no more than 0.5 for the second.

C5G G12A C46U G48A G52C and C5G G25C G44A A69C cannot be ordered by yeast fitness: no more than 0.5 for the first, no more than 0.5 for the second.

Compared with C5G U26C A69C, C5G U35C G50C G56A A70U is lower in yeast fitness: 0.617 for the first, no more than 0.5 for the second.

First: C5G G52A A65G A70U
Second: C5G U8A G39A C55U A70C
The yeast fitness of the first is lower: no more than 0.5 for the first, 0.623 for the second.

Going from C5G G25A G68C to C5G G25A C62G, the yeast fitness falls from 0.69 to 0.648.

C5G G18C C31A and C5G G17C G23C C33G A43C cannot be ordered by yeast fitness: no more than 0.5 for the first, no more than 0.5 for the second.

C5G U7G A36U G41A C49G and C5G U16A C33A cannot be ordered by yeast fitness: no more than 0.5 for the first, no more than 0.5 for the second.

Going from C5G G39C to C5G G39A U47G C49G A69C, the yeast fitness rises from 0.675 to 0.764.

Going from C5G U35A G63C to C5G G17C U47A C55A, the yeast fitness rises from no more than 0.5 to 0.516.

First: C5G G39A U47G C49G C66U A69C
Second: C5G G39C A70G
The yeast fitness of the first is lower: 0.57 for the first, 0.596 for the second.

C5G G10C U19G A45C G51A and C5G U8G C11G C49A G52C cannot be ordered by yeast fitness: no more than 0.5 for the first, no more than 0.5 for the second.

C5G G51A G52A and C5G U7C U54A G63A cannot be ordered by yeast fitness: no more than 0.5 for the first, no more than 0.5 for the second.

Going from C5G G41C U47G to C5G G41C U47A, the yeast fitness rises from no more than 0.5 to 0.526.

C5G U19G C22U U32C G56A A65C and C5G G38A A43U G56A cannot be ordered by yeast fitness: no more than 0.5 for the first, no more than 0.5 for the second.

First: C5G U8C C11A A15G G18A C30G
Second: C5G U32C G38C
The yeast fitness of the first is lower: no more than 0.5 for the first, 0.534 for the second.

C5G G18A C55A C61U and C5G G17C G25A A40C G68A cannot be ordered by yeast fitness: no more than 0.5 for the first, no more than 0.5 for the second.

C5G U13C C24U C49U A70G and C5G G17C A42U G52A G67U cannot be ordered by yeast fitness: no more than 0.5 for the first, no more than 0.5 for the second.

Compared with C5G G17C U47A C55A G68A, C5G U19C U54C A69C is lower in yeast fitness: 0.562 for the first, no more than 0.5 for the second.

C5G U19C U54C A69U and C5G U13G C24G cannot be ordered by yeast fitness: no more than 0.5 for the first, no more than 0.5 for the second.

Going from C5G G23A U54A to C5G G48C C49U, the yeast fitness rises from no more than 0.5 to 0.622.

First: C5G U28G G58C C62U G63C U64G
Second: C5G U54G
The yeast fitness of the first is lower: 0.628 for the first, 0.654 for the second.

Going from C5G U54A to C5G G23A C61A, the yeast fitness falls from 0.666 to 0.529.

Going from C5G G23A C61G to C5G G58A G67C, the yeast fitness rises from no more than 0.5 to 0.687.

C5G U35A C60A and C5G U8A G41C U47A C61A G67C cannot be ordered by yeast fitness: no more than 0.5 for the first, no more than 0.5 for the second.

Going from C5G U16A C61U to C5G G25A C46U A69U, the yeast fitness falls from 0.589 to 0.576.

First: C5G U7C C11G C31G
Second: C5G U35A G44C C66U G67U A70G
The yeast fitness of the first is lower: no more than 0.5 for the first, 0.542 for the second.

C5G U8C A36C A43U and C5G U35A A36C C55A cannot be ordered by yeast fitness: no more than 0.5 for the first, no more than 0.5 for the second.

C5G U7A C22U C30A C49G C62G and C5G U16A G44A C46U A69C cannot be ordered by yeast fitness: no more than 0.5 for the first, no more than 0.5 for the second.

First: C5G G56A G58C
Second: C5G U16A C31G A65U C66A
The yeast fitness of the first is higher: 0.756 for the first, no more than 0.5 for the second.

Going from C5G U13A U19A C30U to C5G U8C G12A C46U G68A, the yeast fitness falls from 0.573 to no more than 0.5.

C5G G17A C34A G39C A40C G56C C61G C62G G68C and C5G G52A G56C cannot be ordered by yeast fitness: no more than 0.5 for the first, no more than 0.5 for the second.

Compared with C5G U53A, C5G U53C is higher in yeast fitness: 0.658 for the first, 0.866 for the second.

C5G G39A C46U G67A and C5G G18A C27G C30U C31G cannot be ordered by yeast fitness: no more than 0.5 for the first, no more than 0.5 for the second.

Compared with C5G U13A, C5G U13C is lower in yeast fitness: 0.906 for the first, 0.875 for the second.

Going from C5G U13A C22G C29G A40U U54C C61G to C5G G25A C46U G50C C66U, the yeast fitness falls from 0.588 to no more than 0.5.

Going from C5G U16A G48A U54C to C5G U13C A21C G68A, the yeast fitness falls from 0.701 to no more than 0.5.

First: C5G U7C C30U G50C
Second: C5G U16C
The yeast fitness of the first is lower: no more than 0.5 for the first, 0.722 for the second.

Work on C5G G17A A37C A65C yielded a yeast fitness of 0.588.
